{"source": "paper PMC2233868", "about": "(The Journal of General Physiology, 2002)", "key": {"[1]": {"test_system": "volume-regulated anion channels (VRAC)", "assay": "Whole cell membrane current", "details": "for membrane leakiness: extracellular ATP 10 mM or higher, high concentrations of ADP; for r = k12(0)/k10(0) / δ, electrical distance of binding site inside the channel: pooled cells; for voltage dependence of VRAC block / effect on outward component of VRAC current: total nucleotide concentration 1 mM; for effect on outward component of VRAC current: HTS 17%"}, "[2]": {"test_system": "bovine aortic endothelial cells (BAEC)", "type": "cell-based"}, "[3]": {"test_system": "cultured ciliary epithelial cells", "details": "ref Mitchell et al., 1998; cited from earlier work"}, "[4]": {"test_system": "prostate cancer cells", "details": "ref Sauer et al., 2000; cited from earlier work"}, "[5]": {"test_system": "bovine aortic endothelial cells (BAEC)", "details": "disruption of the actin cytoskeleton; ref Koyama et al., 2001; cited from earlier work"}, "[6]": {"test_system": "bovine aortic endothelial cells (BAEC)", "assay": "HTS-induced Ca2+ oscillations, fura-2 fluorescence", "type": "cell-based", "details": "HTS 40%; glibenclamide 100 μM"}, "[7]": {"test_system": "bovine aortic endothelial cells (BAEC)", "assay": "HTS-induced NO production, DAF-2 fluorescence", "type": "cell-based", "method_in_brief": "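NO was imaged with DAF-2 in first-subculture bovine aortic endothelial cells bathed in modified Krebs solution (1.5 mM Ca2+, pH 7.3), made hypotonic with distilled water. Fluorescence in each experiment was normalized to a reference image taken before the hypotonic challenge. n = cells examined; mean ± SEM; Student's unpaired t test, P < 0.05 significant.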"}, "[8]": {"test_system": "bovine aortic endothelial cells (BAEC)", "assay": "Ca2+ transients induced by exogenously applied ATP, fura-2", "type": "cell-based", "details": "exogenous ATP 1 μM", "method_in_brief": "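[Ca2+]i tracked by fura-2 fluorescence using digital fluorescence microscopy at room temperature (20–25°C). Mean ± SEM; Student's unpaired t test, P < 0.05 significant.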"}, "[9]": {"test_system": "VRAC currents in BC3H1 and C2C12 cells", "details": "concentrations up to 100 μM; ref Voets et al., 1997; cited from earlier work"}, "[10]": {"test_system": "large conductance anion channel (368 pS)", "details": "ref Li et al., 2000; cited from earlier work"}, "[11]": {"details": "10 or 20 mM extracellular ADP, extracellular Cl− 2 mM"}, "[12]": {"details": "fit to simplified Eq. 2, total nucleotide 1 mM"}, "[13]": {"details": "representative data, Figs. 4 C (dashed line) and 5 B, Eq. 2"}, "[14]": {"details": "fit to Eq. 1, extracellular ATP total 1 mM"}, "[15]": {"details": "representative cell, Fig. 4 C solid line, Eq. 1"}, "[16]": {"details": "20% HTS, 10 min, fluoxetine 1 μM, glibenclamide 100 μM, tamoxifen 10 μM, verapamil 10 μM, P < 0.01"}}, "note": "Where “and” joins values, the source holds several entries; their conditions need not be identical. Equal values may be shown once. Entries after “also recorded” stand apart in the source; their conditions may differ. Read-outs that look alike come from different tables or passages of the source."}
{"compound": "Nc1ncnc2c1ncn2[C@@H]1O[C@H](COP(=O)(O)OP(=O)(O)O)[C@@H](O)[C@H]1O", "note": "[ADP]", "values": [{"measurement": "effect on outward component of VRAC current in low Cl− hypotonic solution", "setting": "[1]; 1 mM extracellular ADP, extracellular Cl− 2 mM", "result": "still inhibited"}, {"measurement": "effect on inward current in low Cl− hypotonic solution", "setting": "[1]; [11]", "result": "virtually no effect"}, {"measurement": "effect on outward current in low Cl− hypotonic solution", "setting": "[1]; [11]", "result": "significantly enhanced"}, {"measurement": "membrane leakiness", "setting": "[1]", "result": "did not cause membrane leakiness"}, {"measurement": "r = k12(0)/k10(0)", "setting": "[1]; [12]", "result": "0.23 ± 0.05"}, {"measurement": "δ, electrical distance of binding site inside the channel", "setting": "[1]; [12]", "result": "0.48 ± 0.01"}, {"measurement": "r of the fitted curve", "setting": "[1]; [13]", "result": 0.26}, {"measurement": "δ of the fitted curve", "setting": "[1]; [13]", "result": 0.40}, {"measurement": "voltage dependence of VRAC block", "setting": "[1]", "result": "less voltage sensitive; also recorded: bell-shaped voltage-dependent inhibition"}]}
{"compound": "Nc1ncnc2c1ncn2[C@@H]1O[C@H](COP(=O)(O)O)[C@@H](O)[C@H]1O", "note": "[AMP]", "values": [{"measurement": "voltage dependence of VRAC block", "setting": "[1]", "result": "weakly voltage-dependent"}]}
{"compound": "Nc1ncnc2c1ncn2[C@@H]1O[C@H](COP(=O)(O)OP(=O)(O)OP(=O)(O)O)[C@@H](O)[C@H]1O", "note": "[ATP]", "values": [{"measurement": "activation of a VRAC-like current in isotonic solutions", "setting": "[1]; exogenous ATP, isotonic solution", "result": "did not activate"}, {"measurement": "membrane leakiness", "setting": "[1]", "result": "induced membrane leakiness"}, {"measurement": "membrane potential of maximum inhibition of outward VRAC current", "setting": "[1]; extracellular ATP total 1 mM, free 0.15 mM", "result": "30–40 mV"}, {"measurement": "r = k12(0)/k10(0)", "setting": "[1]; [14]", "result": "0.38 ± 0.08"}, {"measurement": "δ, electrical distance of binding site inside the channel", "setting": "[1]; [14]", "result": "0.41 and 0.41 ± 0.03"}, {"measurement": "r = k12(0)/k10(0)", "setting": "[1]; [12]", "result": "0.42 ± 0.16"}, {"measurement": "δ, electrical distance of binding site inside the channel", "setting": "[1]; [12]", "result": "0.42 ± 0.02"}, {"measurement": "r of the fitted curve", "setting": "[1]; [15]", "result": 0.29}, {"measurement": "δ of the fitted curve", "setting": "[1]; [15]", "result": 0.42}, {"measurement": "r of the fitted curve", "setting": "[1]; [13]", "result": 0.22}, {"measurement": "δ of the fitted curve", "setting": "[1]; [13]", "result": 0.43}, {"measurement": "voltage dependence of VRAC block", "setting": "[1]", "result": "marked voltage dependency"}, {"measurement": "effect on outward component of VRAC current", "setting": "[1]", "result": "inhibited"}]}
{"compound": "C[C@H]1CCC/C=C/[C@@H]2C[C@H](O)C[C@H]2[C@H](O)/C=C/C(=O)O1", "note": "[Brefeldin A, brefeldin A]", "values": [{"measurement": "effect on HTS-induced VRAC currents", "setting": "[1]; pretreated with 3 μg/ml for 2.5 h, HTS 20%, −50 mV and 100 mV", "result": "did not, however, affect"}, {"measurement": "effect on HTS-induced ATP release", "setting": "[2]; pretreated with 3 μg/ml for 2.5 h, HTS 20%", "result": "did not, however, affect"}]}
{"compound": "Nc1ccn([C@@H]2O[C@H](COP(=O)(O)OP(=O)(O)OP(=O)(O)O)[C@@H](O)[C@H]2O)c(=O)n1", "note": "[CTP]", "values": [{"measurement": "r = k12(0)/k10(0)", "setting": "[1]; [12]", "result": "0.21 ± 0.09"}, {"measurement": "δ, electrical distance of binding site inside the channel", "setting": "[1]; [12]", "result": "0.47 ± 0.02"}, {"measurement": "r of the fitted curve", "setting": "[1]; [13]", "result": 0.057}, {"measurement": "δ of the fitted curve", "setting": "[1]; [13]", "result": 0.44}, {"measurement": "voltage dependence of VRAC block", "setting": "[1]", "result": "bell-shaped voltage-dependent inhibition"}]}
{"compound": "Nc1nc2c(ncn2[C@@H]2O[C@H](COP(=O)(O)OP(=O)(O)OP(=O)(O)O)[C@@H](O)[C@H]2O)c(=O)[nH]1", "note": "[GTP]", "values": [{"measurement": "r = k12(0)/k10(0)", "setting": "[1]; [12]", "result": "0.70 ± 0.30"}, {"measurement": "δ, electrical distance of binding site inside the channel", "setting": "[1]; [12]", "result": "0.41 ± 0.06"}, {"measurement": "r of the fitted curve", "setting": "[1]; [13]", "result": 0.24}, {"measurement": "δ of the fitted curve", "setting": "[1]; [13]", "result": 0.44}, {"measurement": "voltage dependence of VRAC block", "setting": "[1]", "result": "bell-shaped voltage-dependent inhibition"}]}
{"compound": "O=C(O)c1cc([N+](=O)[O-])ccc1NCCCc1ccccc1", "note": "[NPPB]", "values": [{"measurement": "effect on ATP release", "setting": "[3]", "result": "suppressed"}, {"measurement": "effect on ATP release", "setting": "[4]", "result": "suppressed"}]}
{"compound": "O=c1ccn([C@@H]2O[C@H](COP(=O)(O)OP(=O)(O)OP(=O)(O)O)[C@@H](O)[C@H]2O)c(=O)[nH]1", "note": "[UTP]", "values": [{"measurement": "r = k12(0)/k10(0)", "setting": "[1]; [12]", "result": "0.14 ± 0.05"}, {"measurement": "δ, electrical distance of binding site inside the channel", "setting": "[1]; [12]", "result": "0.39 ± 0.04"}, {"measurement": "r of the fitted curve", "setting": "[1]; [13]", "result": 0.13}, {"measurement": "δ of the fitted curve", "setting": "[1]; [13]", "result": 0.42}, {"measurement": "voltage dependence of VRAC block", "setting": "[1]", "result": "bell-shaped voltage-dependent inhibition"}]}
{"compound": "Nc1ncnc2c1ncn2[C@@H]1O[C@H](CO)[C@@H](O)[C@H]1O", "note": "[adenosine]", "values": [{"measurement": "effect on outward component of VRAC current", "setting": "[1]", "result": "does not inhibit"}]}
{"compound": "C=C1[C@@H](C)[C@H]2[C@H](Cc3ccccc3)NC(=O)[C@]23OC(=O)/C=C/[C@H](O)CCC[C@@H](C)C/C=C/[C@H]3[C@@H]1O", "note": "[cytochalasin B]", "values": [{"measurement": "effect on HTS-induced ATP release", "setting": "[5]", "result": "does not inhibit"}]}
{"compound": "CNCCC(Oc1ccc(C(F)(F)F)cc1)c1ccccc1", "note": "(centres unmarked) [fluoxetine]", "values": [{"measurement": "effect on HTS-induced Ca2+ oscillations", "setting": "[6]", "result": "abolished"}, {"measurement": "effect on HTS-induced ATP release", "setting": "[2]; [16]", "result": "Inhibition"}, {"measurement": "effect on HTS-induced NO production", "setting": "[7]", "result": "abolished"}]}
{"compound": "COc1ccc(Cl)cc1C(=O)NCCc1ccc(S(=O)(=O)NC(=O)NC2CCCCC2)cc1", "note": "[glibenclamide]", "values": [{"measurement": "effect on Ca2+ transients induced by exogenously applied ATP", "setting": "[8]", "result": "did not affect"}, {"measurement": "effect on HTS-induced Ca2+ oscillations", "setting": "[6]", "result": "abolished"}, {"measurement": "effect on ADP-induced outward current", "setting": "[1]; 100 μM, low Cl− hypotonic solution, unpublished data", "result": "suppressed"}, {"measurement": "effect on HTS-induced ATP release", "setting": "[2]; [16]", "result": "Inhibition"}, {"measurement": "effect on HTS-induced NO production", "setting": "[7]", "result": "abolished"}]}
{"compound": "CC/C(=C(\\c1ccccc1)c1ccc(OCCN(C)C)cc1)c1ccccc1", "note": "[tamoxifen]", "values": [{"measurement": "effect on ATP release", "setting": "[4]", "result": "effective"}, {"measurement": "effect on VRAC currents", "setting": "[9]", "result": "did not significantly inhibit"}, {"measurement": "effect on large conductance anion channel", "setting": "[10]", "result": "activates"}, {"measurement": "effect on HTS-induced ATP release", "setting": "[2]; [16]", "result": "Inhibition"}]}
{"compound": "COc1ccc(CCN(C)CCCC(C#N)(c2ccc(OC)c(OC)c2)C(C)C)cc1OC", "note": "(centres unmarked) [verapamil]", "values": [{"measurement": "effect on HTS-induced Ca2+ oscillations", "setting": "[6]", "result": "abolished"}, {"measurement": "effect on HTS-induced ATP release", "setting": "[2]; [16]", "result": "Inhibition"}, {"measurement": "effect on HTS-induced NO production", "setting": "[7]", "result": "abolished"}]}
